Results taken from ChEMBL document CHEMBL1122794, “[(Arylcarbonyl)oxy]propanolamines. 1. Novel beta-blockers with ultrashort duration of action” (J Med Chem, 1984).

Experiments:
[1] = Selectivity determined by expression 10[pA2(atria) - pA2 (trachea)] in guinea pig; format: functional, Cavia porcellus
Canis familiaris [2] = organism: Canis familiaris; experiment: Time taken for 80% recovery at a dose of 36 microg (3-h infusion period); format: functional, organism-based; settings: Canis lupus familiaris
Adrenergic receptor beta [3] = target: T1, Adrenergic receptor beta (Homo sapiens, UniProt P08588+P07550+P13945); experiment: In vitro blocking of beta adrenergic receptor in guinea pig trachea; format: tissue-based, Cavia porcellus; settings: target entry is the homologue from another species
[4] = T1/2 in canine blood; format: ADME, […], Canis lupus familiaris; settings: dog
Method in brief: (§1)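 1 mL of solution containing 50 µg of compound was added to 1 mL of dog or human whole blood, or to 1 mL of 33% (w/v) canine liver homogenate. They were assayed by HPLC on a phenyl column with 60% acetonitrile/40% 0.05 M sodium phosphate (pH 6.6) and UV detection. Half-life was read graphically from concentration versus time.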

Canis familiaris [5] = organism: Canis familiaris; experiment: Percent inhibition of isoproterenol induced tachycardia at a dose of 36 microg (3-h infusion period); format: functional, Canis lupus familiaris
Adrenergic receptor beta [6] = target: T1, Adrenergic receptor beta; experiment: In Vitro inhibition of the beta adrenergic receptor in guinea pig atria; format: tissue-based, Cavia porcellus; settings: target entry is the homologue from another species
[7] = t1/2 in canine liver; format: ADME, Canis lupus familiaris; settings: dog
Canis familiaris [8] = organism: Canis familiaris; experiment: Time taken for 80% recovery at a dose of 27 microg (3-h infusion period); format: functional, organism-based; settings: Canis lupus familiaris
Canis familiaris [9] = organism: Canis familiaris; experiment: Percent inhibition of isoproterenol induced tachycardia at a dose of 27 microg (3-h infusion period); format: functional, Canis lupus familiaris
[10] = Stability at pH 7.4 and 37 degree Celsius (after 18 h); format: physicochemical; settings: buffer
Method in brief: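 Chemical stability was tested in pH 7.4 buffer at 37 °C. The percentage of parent compound remaining after 18 h of incubation was recorded.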

[11] = Time in which 1/2 of the initial amount disappeared in canine liver (44); format: ADME, […], Canis lupus familiaris; settings: dog; method in brief: as §1
[12] = Time in which 1/2 of the initial amount disappeared in human blood.; format: ADME, organism-based; method in brief: as §1
Canis familiaris [13] = organism: Canis familiaris; experiment: Time taken for 80% recovery at a dose of 182 microg (3-h infusion period); format: functional, organism-based; settings: Canis lupus familiaris
Canis familiaris [14] = organism: Canis familiaris; experiment: Percent inhibition of isoproterenol induced tachycardia at a dose of 182 microg (3-h infusion period); format: functional, Canis lupus familiaris
Canis familiaris [15] = organism: Canis familiaris; experiment: Percent inhibition of isoproterenol induced tachycardia at a dose of 0.59-1.26 microg (3-h infusion period); format: functional, Canis lupus familiaris
Canis familiaris [16] = organism: Canis familiaris; experiment: Time taken for 80% recovery at a dose of 0.59-1.26 microg (3-h infusion period); format: functional, organism-based; settings: Canis lupus familiaris
Canis familiaris [17] = organism: Canis familiaris; experiment: Percent inhibition of isoproterenol induced tachycardia at a dose of 1 microg (3-h infusion period); format: functional, Canis lupus familiaris
Canis familiaris [18] = organism: Canis familiaris; experiment: Time taken for 80% recovery at a dose of 1 microg (3-h infusion period); format: functional, organism-based; settings: Canis lupus familiaris
Canis familiaris [19] = organism: Canis familiaris; experiment: Time taken for 80% recovery at a dose of 57/122 microg (3-h infusion period); format: functional, organism-based; settings: Canis lupus familiaris
Canis familiaris [20] = organism: Canis familiaris; experiment: Percent inhibition of isoproterenol induced tachycardia at a dose of 57/122 microg (3-h infusion period); format: functional, Canis lupus familiaris
Canis familiaris [21] = organism: Canis familiaris; experiment: Time taken for 80% recovery at a dose of 128 microg (3-h infusion period) / 85 kg min (40-min infusion model); format: functional, organism-based; settings: Canis lupus familiaris
Canis familiaris [22] = organism: Canis familiaris; experiment: Percent inhibition of isoproterenol induced tachycardia at a dose of 128 microg (3-h infusion period) / 85 kg min (40-min infusion model); format: functional, Canis lupus familiaris
[23] = Time in which 1/2 of the initial amount disappeared in human blood; format: ADME, organism-based; method in brief: as §1
Canis familiaris [24] = organism: Canis familiaris; experiment: Time taken for 80% recovery at a dose of 100 microg (3-h infusion period); format: functional, organism-based; settings: Canis lupus familiaris
Canis familiaris [25] = organism: Canis familiaris; experiment: Percent inhibition of isoproterenol induced tachycardia at a dose of 100 microg (3-h infusion period); format: functional, Canis lupus familiaris

For CCOC(=O)NCC(C)(C)NCC(O)COC(=O)c1ccccc1F (centres undefined), which Selectivity [1] is on record?
Its Selectivity is 1.

What about the Recovery time (Canis familiaris [2]) of the same compound?
Its Recovery time is 8 min.

And the pA2 (Adrenergic receptor beta [3])?
Its pA2 is 7.

What about the half-life [4] of the same compound?
Its half-life is 8 min.

What about the Inhibition (Canis familiaris [5]) of the same compound?
Its Inhibition is 49%.

What about the pA2 (Adrenergic receptor beta [6]) of the same compound?
Its pA2 is 7.1.

What about the half-life [7] of the same compound?
Its half-life is 1 min.

Which Selectivity [1] does the source give for CC(C)(C)NCC(O)COC(=O)c1ccccc1O (centres undefined) here?
Its Selectivity is -9.

What about the Recovery time (Canis familiaris [8]) of the same compound?
The Recovery time was greater than 60 min.

What about the pA2 (Adrenergic receptor beta [3]) of the same compound?
Its pA2 is 8.

What about the Inhibition (Canis familiaris [9]) of the same compound?
Its Inhibition is 73%.

And the half-life [4]?
The half-life was 41 min.

And the pA2 (Adrenergic receptor beta [6])?
Its pA2 is 7.1.

What about the half-life [7] of the same compound?
Its half-life is 31 min.

Which remaining at 18 h [10] does the source give for CC(C)NCC(O)COC(=O)c1ccccc1Cl (centres undefined) here?
Its remaining at 18 h is 92%.

What about the half-life [11] of the same compound?
Its half-life is 12 min.

What about the half-life [4] of the same compound?
The half-life was 28 min.

And the half-life [12]?
The half-life was 1.7 min.

With CC(C)NCC(O)COC(=O)c1ccc2ccccc2c1 (centres undefined) as the compound, how does the Recovery time (Canis familiaris [13]) read?
Its Recovery time is greater than 60 min.

And the Selectivity [1]?
The Selectivity was -2.

And the Inhibition (Canis familiaris [14])?
Its Inhibition is 54%.

What about the pA2 (Adrenergic receptor beta [3]) of the same compound?
Its pA2 is 6.6.

And the pA2 (Adrenergic receptor beta [6])?
The pA2 was 6.4.

For CC(C)NCC(O)COC(=O)c1ccc(N)cc1 (centres undefined), which Inhibition (Canis familiaris [15]) is on record?
Its Inhibition is 80%.

What about the Recovery time (Canis familiaris [16]) of the same compound?
The Recovery time was greater than 60 min.

And the Selectivity [1]?
The Selectivity was 1.

And the pA2 (Adrenergic receptor beta [3])?
The pA2 was 6.6.

What about the half-life [4] of the same compound?
Its half-life is greater than 180 min.

And the pA2 (Adrenergic receptor beta [6])?
Its pA2 is 6.7.

And the half-life [7]?
The half-life was greater than 180 min.

And the half-life [12]?
Its half-life is 60 min.

With CC(C)(CNC(N)=O)NCC(O)COC(=O)c1ccccc1F (centres undefined) [FLESTOLOL] as the compound, how does the Inhibition (Canis familiaris [17]) read?
Its Inhibition is 49%.

And the Recovery time (Canis familiaris [18])?
Its Recovery time is 21 min.

What about the Selectivity [1] of the same compound?
The Selectivity was -2.

What about the pA2 (Adrenergic receptor beta [3]) of the same compound?
Its pA2 is 8.4.

What about the half-life [4] of the same compound?
The half-life was 15 min.

What about the pA2 (Adrenergic receptor beta [6]) of the same compound?
Its pA2 is 8.1.

What about the half-life [7] of the same compound?
The half-life was 2.5 min.

Which Selectivity [1] does the source give for CC(C)(CNS(=O)(=O)c1ccccc1)NCC(O)COC(=O)c1ccccc1F.O=C(O)C(=O)O (centres undefined) here?
The Selectivity was 1.

What about the Recovery time (Canis familiaris [19]) of the same compound?
Its Recovery time is 6 min.

And the pA2 (Adrenergic receptor beta [3])?
The pA2 was 7.9.

What about the Inhibition (Canis familiaris [20]) of the same compound?
The Inhibition was 43%.

What about the half-life [4] of the same compound?
Its half-life is 15 min.

And the pA2 (Adrenergic receptor beta [6])?
Its pA2 is 7.

Which Selectivity [1] does the source give for CC(C)NCC(O)COC(=O)c1ccccc1 (centres undefined) here?
The Selectivity was -7.

What about the pA2 (Adrenergic receptor beta [3]) of the same compound?
Its pA2 is 7.2.

And the Recovery time (Canis familiaris [21])?
The Recovery time was 26 min.

What about the half-life [4] of the same compound?
Its half-life is 6.8 min.

And the Inhibition (Canis familiaris [22])?
The Inhibition was 63%.

What about the pA2 (Adrenergic receptor beta [6]) of the same compound?
The pA2 was 6.3.

What about the half-life [7] of the same compound?
The half-life was 8 min.

What about the half-life [12] of the same compound?
The half-life was 2.3 min.

Which results are given for CC(C)(C)NCC(O)COC(=O)c1ccc(F)cc1 (centres undefined)?
Selectivity [1]: -5; half-life [23]: 11.5 min; pA2 (Adrenergic receptor beta [3]): 8; half-life [4]: 16 min; pA2 (Adrenergic receptor beta [6]): 7.3; half-life [7]: 66 min

For COc1ccc(CCNCC(O)COC(=O)c2ccccc2F)cc1OC (centres undefined), which remaining at 18 h [10] is on record?
The remaining at 18 h was 35%.

And the Recovery time (Canis familiaris [24])?
Its Recovery time is greater than 60 min.

What about the Selectivity [1] of the same compound?
The Selectivity was 2.5.

And the Inhibition (Canis familiaris [25])?
The Inhibition was 48%.

And the pA2 (Adrenergic receptor beta [3])?
The pA2 was 5.7.

And the pA2 (Adrenergic receptor beta [6])?
The pA2 was 6.1.
